pKd: −log10 of the molar value.
Assays:
[1] = test system: Heart; experiment: Biodistribution in ddY mouse heart at 0.1 to 0.4 uCi, iv after 30 mins by gamma counting; format: ADME, organism-based; conditions: in vivo, 0.5 h
In short: (§1)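 [125I]ligand (0.1–0.4 µCi) in 100 µL PBS (pH 7.4) containing 30 µL DMSO, injected into the tail vein of ddY mice (5 weeks, 22–25 g). Mice sacrificed at 2, 10, 30 and 60 min. Organs removed, weighed and gamma-counted. Values are % injected dose per gram, except stomach as % dose per organ. Mean (SD) of 3–6 mice per time point.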

[2] = test system: Liver; experiment: Biodistribution in ddY mouse liver at 0.1 to 0.4 uCi, iv after 60 mins by gamma counting; format: ADME, organism-based; conditions: in vivo, 1 h; in short: as §1
[3] = test system: Lung; experiment: Biodistribution in ddY mouse lung at 0.1 to 0.4 uCi, iv after 30 mins by gamma counting; format: ADME, organism-based; conditions: in vivo, 0.5 h; in short: as §1
[4] = n-octanol-sodium phosphate buffer partition co-efficient, log D of the compound at pH 7.4 by shake flask method; format: physicochemical
In short: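 Shake-flask partition between n-octanol and sodium phosphate buffer, pH 7.4, shaken 10 min at room temperature, then centrifuged. Weighed 0.5 mL samples of each layer counted. log D from the ratio of cpm per gram of octanol to cpm per gram of buffer; n = 3.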

[5] = test system: Blood; experiment: Biodistribution in ddY mouse blood at 0.1 to 0.4 uCi, iv after 60 mins by gamma counting; format: ADME, organism-based; conditions: in vivo, 1 h; in short: as §1
[6] = test system: Pancreas; experiment: Biodistribution in ddY mouse pancreas at 0.1 to 0.4 uCi, iv after 30 mins by gamma counting; format: ADME, organism-based; conditions: in vivo, 0.5 h; in short: as §1
[7] = test system: Liver; experiment: Biodistribution in ddY mouse liver at 0.1 to 0.4 uCi, iv after 10 mins by gamma counting; format: ADME, organism-based; conditions: in vivo; in short: as §1
[8] = test system: Kidney; experiment: Biodistribution in ddY mouse kidney at 0.1 to 0.4 uCi, iv after 60 mins by gamma counting; format: ADME, organism-based; conditions: in vivo, 1 h; in short: as §1
[9] = test system: Kidney; experiment: Biodistribution in ddY mouse kidney at 0.1 to 0.4 uCi, iv after 30 mins by gamma counting; format: ADME, organism-based; conditions: in vivo, 0.5 h; in short: as §1
[10] = test system: Stomach; experiment: Biodistribution in ddY mouse stomach assessed per organ at 0.1 to 0.4 uCi, iv after 10 mins by gamma counting; format: ADME, organism-based; conditions: in vivo; in short: as §1
[11] = test system: Kidney; experiment: Biodistribution in ddY mouse kidney at 0.1 to 0.4 uCi, iv after 10 mins by gamma counting; format: ADME, organism-based; conditions: in vivo; in short: as §1
[12] = test system: Heart; experiment: Biodistribution in ddY mouse heart at 0.1 to 0.4 uCi, iv after 2 mins by gamma counting; format: ADME, organism-based; conditions: in vivo; in short: as §1
[13] = test system: Intestine; experiment: Biodistribution in ddY mouse intestine at 0.1 to 0.4 uCi, iv after 60 mins by gamma counting; format: ADME, organism-based; conditions: in vivo, 1 h; in short: as §1
[14] = test system: Heart; experiment: Biodistribution in ddY mouse heart at 0.1 to 0.4 uCi, iv after 10 mins by gamma counting; format: ADME, organism-based; conditions: in vivo; in short: as §1
[15] = test system: Blood; experiment: Biodistribution in ddY mouse blood at 0.1 to 0.4 uCi, iv after 2 mins by gamma counting; format: ADME, organism-based; conditions: in vivo; in short: as §1
[16] = test system: Heart; experiment: Biodistribution in ddY mouse heart at 0.1 to 0.4 uCi, iv after 60 mins by gamma counting; format: ADME, organism-based; conditions: in vivo, 1 h; in short: as §1
[17] = test system: Stomach; experiment: Biodistribution in ddY mouse stomach assessed per organ at 0.1 to 0.4 uCi, iv after 60 mins by gamma counting; format: ADME, organism-based; conditions: in vivo, 1 h; in short: as §1
[18] = test system: Stomach; experiment: Biodistribution in ddY mouse stomach assessed per organ at 0.1 to 0.4 uCi, iv after 30 mins by gamma counting; format: ADME, organism-based; conditions: in vivo, 0.5 h; in short: as §1
[19] = test system: Spleen; experiment: Biodistribution in ddY mouse spleen at 0.1 to 0.4 uCi, iv after 30 mins by gamma counting; format: ADME, organism-based; conditions: in vivo, 0.5 h; in short: as §1
[20] = test system: Blood; experiment: Biodistribution in ddY mouse blood at 0.1 to 0.4 uCi, iv after 10 mins by gamma counting; format: ADME, organism-based; conditions: in vivo; in short: as §1
[21] = test system: Pancreas; experiment: Biodistribution in ddY mouse pancreas at 0.1 to 0.4 uCi, iv after 2 mins by gamma counting; format: ADME, organism-based; conditions: in vivo; in short: as §1
[22] = test system: Spleen; experiment: Biodistribution in ddY mouse spleen at 0.1 to 0.4 uCi, iv after 10 mins by gamma counting; format: ADME, organism-based; conditions: in vivo; in short: as §1
[23] = test system: Brain; experiment: Biodistribution in ddY mouse brain at 0.1 to 0.4 uCi, iv after 60 mins by gamma counting; format: ADME, organism-based; conditions: in vivo, 1 h; in short: as §1
[24] = test system: Lung; experiment: Biodistribution in ddY mouse lung at 0.1 to 0.4 uCi, iv after 2 mins by gamma counting; format: ADME, organism-based; conditions: in vivo; in short: as §1
[25] = test system: Intestine; experiment: Biodistribution in ddY mouse intestine at 0.1 to 0.4 uCi, iv after 2 mins by gamma counting; format: ADME, organism-based; conditions: in vivo; in short: as §1
[26] = test system: Spleen; experiment: Biodistribution in ddY mouse spleen at 0.1 to 0.4 uCi, iv after 60 mins by gamma counting; format: ADME, organism-based; conditions: in vivo, 1 h; in short: as §1
[27] = test system: Liver; experiment: Biodistribution in ddY mouse liver at 0.1 to 0.4 uCi, iv after 30 mins by gamma counting; format: ADME, organism-based; conditions: in vivo, 0.5 h; in short: as §1
[28] = test system: Brain; experiment: Biodistribution in ddY mouse brain at 0.1 to 0.4 uCi, iv after 10 mins by gamma counting; format: ADME, organism-based; conditions: in vivo; in short: as §1
[29] = test system: Lung; experiment: Biodistribution in ddY mouse lung at 0.1 to 0.4 uCi, iv after 60 mins by gamma counting; format: ADME, organism-based; conditions: in vivo, 1 h; in short: as §1
[30] = test system: Liver; experiment: Biodistribution in ddY mouse liver at 0.1 to 0.4 uCi, iv after 2 mins by gamma counting; format: ADME, organism-based; conditions: in vivo; in short: as §1
[31] = test system: Blood; experiment: Biodistribution in ddY mouse blood at 0.1 to 0.4 uCi, iv after 30 mins by gamma counting; format: ADME, organism-based; conditions: in vivo, 0.5 h; in short: as §1
[32] = test system: Intestine; experiment: Biodistribution in ddY mouse intestine at 0.1 to 0.4 uCi, iv after 30 mins by gamma counting; format: ADME, organism-based; conditions: in vivo, 0.5 h; in short: as §1
[33] = test system: Stomach; experiment: Biodistribution in ddY mouse stomach assessed per organ at 0.1 to 0.4 uCi, iv after 2 mins by gamma counting; format: ADME, organism-based; conditions: in vivo; in short: as §1
[34] = test system: Brain; experiment: Biodistribution in ddY mouse brain at 0.1 to 0.4 uCi, iv after 2 mins by gamma counting; format: ADME, organism-based; conditions: in vivo; in short: as §1
[35] = test system: Pancreas; experiment: Biodistribution in ddY mouse pancreas at 0.1 to 0.4 uCi, iv after 60 mins by gamma counting; format: ADME, organism-based; conditions: in vivo, 1 h; in short: as §1
[36] = target: Amyloid-beta precursor protein (Homo sapiens, UniProt P05067); experiment: Binding affinity to amyloid beta aggregate (unknown origin) by centrifugation method
Sequence of Amyloid-beta precursor protein (P05067 whole entry): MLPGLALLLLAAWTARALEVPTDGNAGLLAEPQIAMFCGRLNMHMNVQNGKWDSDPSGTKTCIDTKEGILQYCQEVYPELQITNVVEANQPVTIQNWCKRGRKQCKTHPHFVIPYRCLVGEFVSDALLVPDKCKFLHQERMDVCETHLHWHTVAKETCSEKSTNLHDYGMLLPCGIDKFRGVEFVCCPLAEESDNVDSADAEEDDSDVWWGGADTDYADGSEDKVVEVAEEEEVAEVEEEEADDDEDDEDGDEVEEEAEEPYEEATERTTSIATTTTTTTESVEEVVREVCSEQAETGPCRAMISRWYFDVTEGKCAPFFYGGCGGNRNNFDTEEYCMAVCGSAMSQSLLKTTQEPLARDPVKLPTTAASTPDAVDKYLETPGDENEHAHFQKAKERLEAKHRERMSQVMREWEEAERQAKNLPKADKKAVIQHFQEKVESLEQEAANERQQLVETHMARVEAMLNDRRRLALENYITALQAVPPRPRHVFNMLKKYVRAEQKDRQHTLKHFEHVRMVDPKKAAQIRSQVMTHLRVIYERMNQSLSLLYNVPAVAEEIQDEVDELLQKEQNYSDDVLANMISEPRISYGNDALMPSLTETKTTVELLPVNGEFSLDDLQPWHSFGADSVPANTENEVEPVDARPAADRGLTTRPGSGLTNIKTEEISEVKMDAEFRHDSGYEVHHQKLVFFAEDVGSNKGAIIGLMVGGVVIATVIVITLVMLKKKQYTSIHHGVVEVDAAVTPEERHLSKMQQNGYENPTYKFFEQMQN
In short: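 Aβ(1-42) aggregated at 0.25 mg/mL in pH 7.4 buffer (10 mM sodium phosphate, 1 mM EDTA), 37 °C for 42 h with shaking. [125I]ligand at 4–500 nM final (set with unlabelled compound) in 10% EtOH incubated with aggregates 2 h at room temperature. Centrifuged 16,000 rpm, 10 min; supernatant gamma-counted for bound/free ratio. Nonspecific binding with 10 µM unlabelled ligand. Kd and Bmax from Scatchard analysis.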

[37] = test system: Intestine; experiment: Biodistribution in ddY mouse intestine at 0.1 to 0.4 uCi, iv after 10 mins by gamma counting; format: ADME, organism-based; conditions: in vivo; in short: as §1
[38] = test system: Spleen; experiment: Biodistribution in ddY mouse spleen at 0.1 to 0.4 uCi, iv after 2 mins by gamma counting; format: ADME, organism-based; conditions: in vivo; in short: as §1
[39] = test system: Pancreas; experiment: Biodistribution in ddY mouse pancreas at 0.1 to 0.4 uCi, iv after 10 mins by gamma counting; format: ADME, organism-based; conditions: in vivo; in short: as §1
[40] = test system: Brain; experiment: Biodistribution in ddY mouse brain at 0.1 to 0.4 uCi, iv after 30 mins by gamma counting; format: ADME, organism-based; conditions: in vivo, 0.5 h; in short: as §1
[41] = test system: Lung; experiment: Biodistribution in ddY mouse lung at 0.1 to 0.4 uCi, iv after 10 mins by gamma counting; format: ADME, organism-based; conditions: in vivo; in short: as §1
[42] = test system: Kidney; experiment: Biodistribution in ddY mouse kidney at 0.1 to 0.4 uCi, iv after 2 mins by gamma counting; format: ADME, organism-based; conditions: in vivo; in short: as §1

- Drug uptake [1]: 7 % ID/g
- Drug uptake [2]: 11.61 % ID/g
- Drug uptake [3]: 35.64 % ID/g
- logD [4]: 1.11
- Drug uptake [5]: 0.52 % ID/g
- Drug uptake [6]: 7.67 % ID/g
- Drug uptake [7]: 9.7 % ID/g
- Drug uptake [8]: 12.19 % ID/g
- Drug uptake [9]: 13.93 % ID/g
- Drug uptake [10]: 1.33 %ID
- Drug uptake [11]: 13.58 % ID/g
- Drug uptake [12]: 15.53 % ID/g
- Drug uptake [13]: 5.59 % ID/g
- Drug uptake [14]: 13.09 % ID/g
- Drug uptake [15]: 4.21 % ID/g
- Drug uptake [16]: 3.96 % ID/g
- Drug uptake [17]: 1.24 %ID
- Drug uptake [18]: 1.48 %ID
- Drug uptake [19]: 10.88 % ID/g
- Drug uptake [20]: 1.85 % ID/g
- Drug uptake [21]: 4.76 % ID/g
- Drug uptake [22]: 9.38 % ID/g
- Drug uptake [23]: 0.28 % ID/g
- Drug uptake [24]: 73.08 % ID/g
- Drug uptake [25]: 1.89 % ID/g
- Drug uptake [26]: 11.17 % ID/g
- Drug uptake [27]: 11.02 % ID/g
- Drug uptake [28]: 0.33 % ID/g
- Drug uptake [29]: 25.58 % ID/g
- Drug uptake [30]: 8.15 % ID/g
- Drug uptake [31]: 0.73 % ID/g
- Drug uptake [32]: 4.4 % ID/g
- Drug uptake [33]: 1.18 %ID
- Drug uptake [34]: 0.32 % ID/g
- Drug uptake [35]: 6.32 % ID/g
- pKd [36]: 7.32
- Drug uptake [37]: 2.55 % ID/g
- Drug uptake [38]: 6.14 % ID/g
- Drug uptake [39]: 5.85 % ID/g
- Drug uptake [40]: 0.24 % ID/g
- Drug uptake [41]: 59.55 % ID/g
- Drug uptake [42]: 10.23 % ID/g
Compound: CCN(CC)CCCC(C)Nc1c2ccc([125I])cc2nc2ccc(OC)cc12 (configuration not stated)

— ChEMBL document CHEMBL2321753, “Synthesis and biological evaluation of radioiodinated quinacrine-based derivatives for SPECT imaging of Aβ plaques” (Eur J Med Chem, 2013)
